ADAM10 inh: ADAM10 inhibition, QFRET primary screen; recombinant ADAM10, EDANS/DABCYL FRET peptide cleavage, 3 h; inhibition, % at 7 µM; actives 0.62% (n = 370,000); AID 720582; O14672;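 active = inhibition above a per-campaign cutoff equal to the mean of compounds falling between control-based bounds plus 3 SD, cut at about 20% in these data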
Tn7 DDE FP: disrupts Tn7 cyclic peptide binding to fibrin D-Dimer-E complex; FP displacement of FITC-Tn7 peptide from fibrin DD(E); 0% = median of compound wells per plate; inhibition, % at 8.3 µM; actives 0.13% (n = 370,000);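 active = inhibition above the mean of compounds falling within the control limits plus 3 SD of them, cut at about 14% in these data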
Target sequence (P02675 whole entry, looked up): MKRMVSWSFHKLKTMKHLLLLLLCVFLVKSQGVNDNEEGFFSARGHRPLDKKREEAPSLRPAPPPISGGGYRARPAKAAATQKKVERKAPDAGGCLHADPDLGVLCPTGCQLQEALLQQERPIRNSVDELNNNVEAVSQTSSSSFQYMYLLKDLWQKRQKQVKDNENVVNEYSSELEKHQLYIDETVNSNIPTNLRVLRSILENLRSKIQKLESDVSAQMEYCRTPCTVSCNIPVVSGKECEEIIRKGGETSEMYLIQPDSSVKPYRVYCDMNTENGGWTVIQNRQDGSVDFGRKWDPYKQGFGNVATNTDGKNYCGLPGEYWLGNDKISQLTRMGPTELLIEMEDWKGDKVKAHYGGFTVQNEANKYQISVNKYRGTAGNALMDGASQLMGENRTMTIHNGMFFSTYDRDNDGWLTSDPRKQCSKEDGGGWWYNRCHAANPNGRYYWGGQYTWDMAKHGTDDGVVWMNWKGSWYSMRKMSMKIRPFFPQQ
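Assay system: Human clot-derived fibrin DD(E) complex | Buffer or medium: Tris/NaCl/CaCl2 buffer, pH 7.8 | Repeats: One replicate per compound | Benchmarks: Aha-Tn7 high control | Measure: % inhibition scaled between sample-field median and high-control FP | Schedule: 10 min plus 3 h, room temperature | Signal: Fluorescence polarization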
ADAM17 inh: inhibits human ADAM17 | P78536 | recombinant ADAM17, EDANS/DABCYL FRET peptide cleavage | inhibition, % at 6.95 µM | actives 0.83% (n = 370,000) | AID 720648;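 active = inhibition above the mean of compounds lying between control limits plus 3 SD, set per campaign, cut at about 8.5% in these data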
PLCg1 inh: inhibitors of human phospholipase C gamma1; purified PLC-gamma1, fluorogenic substrate, fluorescence; inhibition, % at 12.2 µM; actives 0.84% (n = 370,000)
PLCb3 inh: blocks human PLC-beta3 enzyme activity; AID 720704; Q01970; Purified PLC-beta3, fluorogenic substrate, fluorescence; inhibition, % at 12.2 µM; actives 0.18% (n = 370,000); in the data active = inhibition above about 11%
Tn6 DDE FP: disrupts Tn6 cyclic peptide binding to fibrin D-Dimer-E complex; Fibrin DD(E) TRITC-Tn6 fluorescence polarization displacement; actives 0.21% (n = 370,000); inhibition, % at 8.3 µM; P02675;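 active = inhibition above a per-campaign cutoff: mean of compounds within control limits plus 3 SD, cut at about 15% in these data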
PLCgamma1 ctr: inhibits human PLC-gamma1 in PLC-beta3 counter-screen. purified PLC-gamma1, fluorogenic substrate, fluorescence. shares compounds with PLCg1 inh. actives 3.1% (n = 3,300). inhibition, % at 12.3 µM
PLCbeta3 conf: confirmation of human PLC-beta3 inhibitors; shares compounds with PLCg1 inh; purified PLC-beta3, fluorogenic substrate fluorescence; inhibition, % at 12.3 µM; actives 1% (n = 3,300); in the data active = inhibition above about 11%
Numbers stand for hits; . = inactive; / = no result given. In the library only some 2.3% were active in any assay of this set; here they are far more common. Cut-off read from the data, not from the text of the source, unless noted: active = inhibition above about 9.5%; inactive = the rest.

SMILES	ADAM10 inh	Tn7 DDE FP	ADAM17 inh	PLCg1 inh	PLCb3 inh	Tn6 DDE FP	PLCgamma1 ctr	PLCbeta3 conf
CCCc1cc(-c2n[nH]c(C)c2-c2ccc(C(=O)OCC)o2)c(O)cc1O	.	.	.	.	.	.	/	/
CC(C)c1cc(C(C)C)c(S(=O)(=O)N2CCC(c3cn4ccccc4n3)CC2)c(C(C)C)c1	.	.	.	.	.	.	/	/
CCn1c(=S)sc2c(=O)n(CC(=O)Nc3cccc(Cl)c3)c(C)nc21	.	.	.	10	.	.	.	11
CCOc1ccc(-c2cc(N)n(S(=O)(=O)c3ccc(OC)c(OC)c3)n2)cc1	.	.	.	.	11	.	.	.
O=C(Nc1nc(-c2cccs2)cs1)c1ccc(Cl)cc1	.	.	.	.	.	.	/	/
COC(=O)[C@]12C[C@H](CC(=O)NCCCN3CCCC3=O)C(=O)N(CCC3=CCCCC3)C1=C[C@H](C(C)C)O[C@@H]2C1CC1	.	.	.	.	.	.	/	/
O=C(Nc1ccc(F)cc1)Nc1c(-c2ccc(F)cc2)nc2ncccn12	.	.	.	.	.	.	/	/
Cc1cc(C(=O)O[C@H]2[C@H](Cc3ccccc3)NS(=O)(=O)[C@H]3C[C@@H]4C=C[C@]23O4)ccc1[N+](=O)[O-]	.	.	.	.	.	.	/	/
O=C(OCC#CCSc1nnc(-c2ccc(F)cc2)o1)c1ccc(F)cc1	.	.	.	10	.	.	.	.
CNNC(=S)Nc1cccc(C(F)(F)F)c1	.	.	.	.	.	.	/	/
O=C(CSc1nc(=O)n(Cc2ccccn2)c2c1CCC2)Nc1ccc(F)cc1F	.	.	.	13	.	.	.	.
O=C(c1cc(Cl)cc(Cl)c1)N1CCC(Oc2cccnc2)CC1	.	.	.	.	.	.	/	/
COC(=O)[C@]12C[C@H](CC(=O)NCc3cccs3)C(=O)N(Cc3ccc4c(c3)OCO4)C1=C[C@H](C(C)C)O[C@@H]2C1CC1	.	.	.	.	.	.	/	/
Cc1ccc2c(c1)NC(=O)C(CC(=O)NCCCN1CCN(c3cc(Cl)ccc3C)CC1)O2 (centres undefined)	.	.	.	9.5	.	.	.	.
COc1ccc(/C(C)=N\NC(=O)c2ccco2)cc1	.	.	.	.	.	.	/	/
O=C(NCCN1CCC(Cc2ccccc2)CC1)C1CCCN(S(=O)(=O)c2ccccc2)C1 (centres undefined)	.	.	.	.	.	.	/	/
Cc1cccc(N2CCN(C(c3ccccc3)c3nnnn3C(C)(C)C)CC2)c1C (centres undefined)	.	.	.	.	.	.	/	/
COc1cccc(S(=O)(=O)N(C)C[C@H]2OCc3cnnn3CCCC(=O)N([C@@H](C)CO)C[C@@H]2C)c1	.	.	.	.	11	.	.	.
Cc1cccc(-n2ncc3c(N)ncnc32)c1	.	.	.	10.3	12.4	.	.	.
C(=NOCc1ccccc1)c1ccccn1	.	.	.	.	13	.	.	.
Cc1ccc(Nc2ncnc(N)n2)cc1C	.	.	.	10	.	.	.	.
NC(=O)CSc1nnc(-c2ccco2)n1-c1ccccc1	.	.	.	.	.	.	/	/
CC(=O)Nc1ccc(NC(=O)C2Cc3c(-c4cccc(C(C)=O)c4)ccnc3O2)cc1 (centres undefined)	.	.	.	.	.	.	/	/
CC(C)CNC(=O)CC1Oc2ccccc2NC1=O (centres undefined)	.	.	.	.	.	.	/	/
O=C(N/N=C/C(Cl)=C/c1ccc([N+](=O)[O-])cc1)C(=O)Nc1cccc(C(=O)O)c1	.	.	.	13	.	.	.	.
Clc1ccc(-c2noc(CN3CCCC3)n2)cc1	.	.	.	.	.	.	/	/
CCc1nc2sc3c(c2c(=O)n1N)CCC3	.	.	.	11	.	.	.	.
